Assays:
[1] = Inhibition of Sulfurihydrogenibium azorense alpha-carbonic anhydrase preincubated for 15 mins by stopped-flow CO2 hydration assay
Procedure, shortened: (§1)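 Initial rates of CA-catalysed CO2 hydration followed for 10–100 s with phenol red (0.2 mM) read at 557 nm, in 10–20 mM Hepes pH 7.5 with 20 mM Na2SO4 for ionic strength. CO2 1.7–17 mM. Inhibitors in water at 0.01 mM stock, diluted down to 0.01 nM. Enzyme and inhibitor preincubated at room temperature. Uncatalysed rates subtracted. Ki from non-linear least squares and Cheng–Prusoff, mean of at least three determinations.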

[2] = Inhibition of Sulfurihydrogenibium yellowstonense YO3AOP1 carbonic anhydrase preincubated for 15 mins by stopped-flow CO2 hydration assay; procedure, shortened: as §1

Ki [1] [µM]	Ki [2] [µM]	Structure (SMILES)
0.116	0.0891	CC(=O)C1=NN(c2ccc(S(N)(=O)=O)cc2)C(=C(C#N)C#N)S1
0.0212	0.0452	COc1ccc(C(=O)N/N=C(C)/C(Cl)=N/Nc2ccc(S(N)(=O)=O)cc2)cc1
0.0149	0.0064	CC(=N\NC(=O)c1cccs1)/C(Cl)=N/Nc1ccc(S(N)(=O)=O)cc1
0.0135	0.0219	CC(=N\NC(=O)c1ccccc1)/C(=N/Nc1ccc(S(N)(=O)=O)cc1)N1CCCCC1
0.0081	0.0806	CC(=N\NC(=O)c1ccc(Cl)cc1)/C(=N/Nc1ccc(S(N)(=O)=O)cc1)N1CCCCC1
0.004	0.0628	COc1ccc(C(=O)N/N=C(C)/C(=N/Nc2ccc(S(N)(=O)=O)cc2)N2CCCCC2)cc1
0.00077	0.0205	CC(=N\NC(=O)c1cccs1)/C(=N/Nc1ccc(S(N)(=O)=O)cc1)N1CCCCC1
0.0945	0.0429	CC(=N\NC(=O)c1ccccc1)/C(=N/Nc1ccc(S(N)(=O)=O)cc1)S(=O)(=O)c1ccccc1
0.0591	0.0683	CC(=N\NC(=O)c1ccc(Cl)cc1)/C(=N/Nc1ccc(S(N)(=O)=O)cc1)S(=O)(=O)c1ccccc1
0.169	0.0782	COc1ccc(C(=O)N/N=C(C)/C(=N/Nc2ccc(S(N)(=O)=O)cc2)S(=O)(=O)c2ccccc2)cc1
0.0219	0.0745	CC(=N\NC(=O)c1cccs1)/C(=N/Nc1ccc(S(N)(=O)=O)cc1)S(=O)(=O)c1ccccc1
0.0183	0.0283	Cc1nn2c(C)nnc2s/c1=N/Nc1ccc(S(N)(=O)=O)cc1
0.0097	0.0479	Cc1nn2c(-c3ccccc3)nnc2s/c1=N/Nc1ccc(S(N)(=O)=O)cc1
0.193	0.0387	CCOC(=O)/C(C#N)=C1\SC(C(C)=O)=NN1c1ccc(S(N)(=O)=O)cc1
0.234	0.0768	CC(=O)C1=NN(c2ccc(S(N)(=O)=O)cc2)/C(=C(\C#N)C(=O)c2ccccc2)S1
0.101	0.071	CC(=O)C1=NN(c2ccc(S(N)(=O)=O)cc2)/C(=C(\C#N)C(=O)Nc2ccc(S(N)(=O)=O)cc2)S1
0.0243	0.0062	CC(=N\NC(=O)c1ccccc1)/C(Cl)=N/Nc1ccc(S(N)(=O)=O)cc1
0.0185	0.0511	CC(=N\NC(=O)c1ccc(Cl)cc1)/C(Cl)=N/Nc1ccc(S(N)(=O)=O)cc1

Structure (SMILES)	Ki [1] [µM]	Ki [2] [µM]
CC(=O)Nc1nnc(S(N)(=O)=O)s1 [ACETAZOLAMIDE]	0.0009	[…]
